According to ChEMBL document CHEMBL1137992, “Long hydrocarbon chain keto diols and diacids that favorably alter lipid disorders in vivo” (J Med Chem, 2004):

How the values were obtained:
Type in all cases: functional
Rattus norvegicus [1] = experiment: Amount of non-HDL-cholesterol in obese Zucker rats after 1 week of treatment at a dose of 3 mg/kg/day
Summary of the method: (§1)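 Female Zucker fatty rats [Crl:(Zuc)-faBR], 10–12 weeks old (400–500 g), dosed once daily by oral gavage in 20% EtOH/80% PEG-200 (dose volume 0.25% of body weight). Rats were fasted 6 h and bled before dosing and at day 7 (orbital plexus), and at day 14 (cardiac puncture). Serum cholesterol fractions came from Superose 6 gel-filtration lipoprotein profiles (% peak area × serum total cholesterol). Values are mean ± SEM.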

Rattus norvegicus [2] = experiment: Percent increase in HDL-cholesterol in obese Zucker rats after 1 week of treatment at a dose of 100 mg/kg/day
Summary of the method: (§2)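 Female Zucker fatty rats [Crl:(Zuc)-faBR], 10–12 weeks, 400–500 g, acclimated 7 days on chow. Compound or vehicle (20% EtOH/80% PEG-200) given by daily oral gavage for 2 weeks, 0–100 mg/kg/day. After a 6 h fast, blood was taken before dosing, at 1 wk and at 2 wk. Serum lipids, NEFA and insulin (ELISA) were measured; glucose by glucometer. HDL/non-HDL-C came from Superose 6 gel-filtration profiles. Values are % change from pretreatment, mean ± SEM.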

Rattus norvegicus [3] = experiment: Percent increase in non-HDL-cholesterol in obese Zucker rats after 2 weeks of treatment at a dose of 0 mg/kg/day; summary of the method: as §2
Rattus norvegicus [4] = experiment: Amount of non-HDL-cholesterol in obese Zucker rats after 1 week of treatment at a dose of 30 mg/kg/day; summary of the method: as §1
Rattus norvegicus [5] = experiment: Amount of non-HDL-cholesterol in obese Zucker rats at pre-treatment at a dose of 30 mg/kg/day
Summary of the method: (§3)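 Female obese Zucker fatty rats [Crl:(Zuc)-faBR], 10–12 weeks old (400–500 g), on chow. Compound in 20% EtOH/80% PEG-200 (v/v) given by daily oral gavage. After a 6-h fast, serum was taken before dosing and at 7 days (orbital plexus), and at 14 days (cardiac puncture). Lipoprotein cholesterol came from Superose 6HR gel-filtration profiles × serum total cholesterol. Mean ± SEM.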

Rattus norvegicus [6] = experiment: Percentage change of HDL cholesterol levels in obese female Zucker rats after 1 week of pre-treatment at a dose of 100 mg/kg/day
Summary of the method: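 Obese female Zucker fatty rats were gavaged once daily with 30 or 100 mg/kg/day in 20% EtOH/80% PEG-200 for 2 weeks. Sera were collected after a 6 h fast, before dosing, at 1 week (orbital plexus) and at 2 weeks (cardiac puncture). HDL-C was total cholesterol multiplied by HDL area fraction from gel-filtration lipoprotein profiles. Reported as % change from pretreatment ± SEM.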

Rattus norvegicus [7] = experiment: Amount of insulin in obese Zucker rats at pre-treatment at a dose of 0 mg/kg/day
Summary of the method: (§4)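 Female obese Zucker rats [Crl:(Zuc)-faBR], 400–500 g, given daily oral gavage in 20% EtOH/80% PEG-200 for up to 14 days. After a 6-h fast, serum was collected pretreatment and at day 7 (orbital bleed) and day 14 (cardiac puncture) and stored at -80 °C. Insulin was measured by ELISA. Values are mean ± SEM.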

Rattus norvegicus [8] = experiment: Percent decrease in triglycerides in obese Zucker rats after 1 week of treatment at a dose of 30 mg/kg/day; design: scale not given: the % may be the effect or the level left; summary of the method: as §2
Rattus norvegicus [9] = experiment: Amount of HDL-cholesterol in obese Zucker rats at pre-treatment at a dose of 100 mg/kg/day; summary of the method: as §1
Rattus norvegicus [10] = experiment: Amount of HDL-cholesterol in obese Zucker rats after 2 weeks of treatment at a dose of 3 mg/kg/day; summary of the method: as §1
Rattus norvegicus [11] = experiment: Percent increase in HDL-cholesterol in obese Zucker rats after 1 week of treatment at a dose of 10 mg/kg/day; summary of the method: as §2
Rattus norvegicus [12] = experiment: Amount of triglycerides in obese Zucker rats after 2 weeks of treatment at a dose of 3 mg/kg/day
Summary of the method: (§5)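 Female Zucker fatty rats [Crl:(Zuc)-faBR], 10–12 weeks old (400–500 g), dosed once daily by oral gavage in 20% EtOH/80% PEG-200 for up to 14 days. After a 6-h fast, serum was taken pre-dose, at day 7 (orbital venous plexus, O2/CO2 anaesthesia) and at day 14 (cardiac puncture), stored at −80 °C, and assayed on a Hitachi 912 automatic analyzer. Mean ± SEM.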

Rattus norvegicus [13] = experiment: Amount of triglycerides in obese Zucker rats at pre-treatment at a dose of 3 mg/kg/day; summary of the method: as §5
Rattus norvegicus [14] = experiment: Amount of glucose in obese Zucker rats after 2 weeks of treatment at a dose of 0 mg/kg/day
Summary of the method: (§6)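 Female Zucker fatty rats [Crl:(Zuc)-faBR], 10–12 weeks old (400–500 g), gavaged daily with vehicle (20% EtOH/80% PEG-200, 0.25% of body weight) or compound. After a 6-h fast, blood glucose was read by glucometer from tail-prick blood of unanesthetized rats before dosing and after 1 and 2 weeks. Values are mean ± SEM.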

Rattus norvegicus [15] = experiment: Amount of insulin in obese Zucker rats after 1 week of treatment at a dose of 100 mg/kg/day; summary of the method: as §4
Rattus norvegicus [16] = experiment: Amount of glucose in obese Zucker rats after 1 week of treatment at a dose of 3 mg/kg/day; summary of the method: as §6
Rattus norvegicus [17] = experiment: Amount of insulin in obese Zucker rats after 1 week of treatment at a dose of 30 mg/kg/day; summary of the method: as §4
Rattus norvegicus [18] = experiment: Amount of HDL-cholesterol in obese Zucker rats after 1 week of treatment at a dose of 0 mg/kg/day; summary of the method: as §1
Rattus norvegicus [19] = experiment: Percent decrease in triglycerides in obese Zucker rats after 1 week of treatment at a dose of 10 mg/kg/day; design: scale not given: the % may be the effect or the level left; summary of the method: as §2
Rattus norvegicus [20] = experiment: Amount of insulin in obese Zucker rats at pre-treatment at a dose of 10 mg/kg/day; summary of the method: as §4
Rattus norvegicus [21] = experiment: Amount of triglycerides in obese Zucker rats after 2 weeks of treatment at a dose of 10 mg/kg/day; summary of the method: as §5
Rattus norvegicus [22] = experiment: Percent increase in non-HDL-cholesterol in obese Zucker rats after 1 week of treatment at a dose of 0 mg/kg/day; summary of the method: as §2
Rattus norvegicus [23] = experiment: Amount of insulin in obese Zucker rats after 1 week of treatment at a dose of 10 mg/kg/day; summary of the method: as §4
Rattus norvegicus [24] = experiment: Percent increase in HDL-cholesterol in obese Zucker rats after 2 weeks of treatment at a dose of 10 mg/kg/day; summary of the method: as §2
Rattus norvegicus [25] = experiment: Percent increase in HDL-cholesterol in obese Zucker rats after 2 weeks of treatment at a dose of 30 mg/kg/day; summary of the method: as §2
Rattus norvegicus [26] = experiment: Amount of insulin in obese Zucker rats after 2 weeks of treatment at a dose of 0 mg/kg/day; summary of the method: as §4
Rattus norvegicus [27] = experiment: Amount of non-HDL-cholesterol in obese Zucker rats after 2 weeks of treatment at a dose of 3 mg/kg/day; summary of the method: as §3
Rattus norvegicus [28] = experiment: Percent increase in triglycerides in obese Zucker rats after 1 week of treatment at a dose of 0 mg/kg/day; summary of the method: as §2
Rattus norvegicus [29] = experiment: Percent decrease in nonesterified fatty acids in obese Zucker rats after 1 week of treatment at a dose of 100 mg/kg/day; design: scale not given: the % may be the effect or the level left; summary of the method: as §2
Rattus norvegicus [30] = experiment: Percent decrease in nonesterified fatty acids in obese Zucker rats after 2 weeks of treatment at a dose of 100 mg/kg/day; design: scale not given: the % may be the effect or the level left; summary of the method: as §2
Rattus norvegicus [31] = experiment: Percent decrease in non-HDL-cholesterol in obese Zucker rats after 2 weeks of treatment at a dose of 100 mg/kg/day; design: scale not given: the % may be the effect or the level left; summary of the method: as §2

Structure (SMILES) | Activity (Rattus norvegicus [1]) [mg/dL] | Activity (Rattus norvegicus [2]) [%] | Activity (Rattus norvegicus [4]) [mg/dL] | Activity (Rattus norvegicus [5]) [mg/dL] | Change (Rattus norvegicus [6]) [%] | Activity (Rattus norvegicus [7]) [ng/mL] | Activity (Rattus norvegicus [8]) [%] | Activity (Rattus norvegicus [9]) [mg/dL] | Activity (Rattus norvegicus [10]) [mg/dL] | Activity (Rattus norvegicus [12]) [mg/dL] | Activity (Rattus norvegicus [13]) [mg/dL] | Activity (Rattus norvegicus [14]) [mg/dL] | Activity (Rattus norvegicus [15]) [ng/mL] | Activity (Rattus norvegicus [16]) [mg/dL] | Activity (Rattus norvegicus [17]) [ng/mL] | Activity (Rattus norvegicus [18]) [mg/dL] | Activity (Rattus norvegicus [20]) [ng/mL] | Activity (Rattus norvegicus [21]) [mg/dL] | Activity (Rattus norvegicus [23]) [ng/mL] | Activity (Rattus norvegicus [25]) [%] | other results
CC(C)(CO)CCCCC(=O)CCCCC(C)(C)CO | 25 | 73 | 28 | 30 | 111 | 9.1 | -27 | 45 | 39 | 781 | 755 | 116 | 10.9 | 106 | 9.1 | 39 | 8.4 | 730 | 7.5 | 42 | Activity (Rattus norvegicus [3]): 20%; Activity (Rattus norvegicus [11]): 13%; Activity (Rattus norvegicus [19]): -23%; Activity (Rattus norvegicus [22]): 44%; Activity (Rattus norvegicus [24]): 15%; Activity (Rattus norvegicus [26]): 7.7 ng/mL; Activity (Rattus norvegicus [27]): 22 mg/dL; Activity (Rattus norvegicus [28]): 19%; Activity (Rattus norvegicus [29]): -30%
CC(C)(CCCCC(=O)CCCCC(C)(C)C(=O)O)C(=O)O | 24 | 74 | 37 | 48 | 54 | 9.8 | -33 | 38 | 33 | 857 | 996 | 118 | 9 | 99 | 9.2 | 39 | 10.6 | 814 | 7.7 | 47 | Activity (Rattus norvegicus [30]): -45%; Activity (Rattus norvegicus [31]): -29%; Activity (Rattus norvegicus [26]): 0.058 ng/mL; Activity (Rattus norvegicus [27]): 24 mg/dL; Activity (Rattus norvegicus [29]): -33%
CC(C)(CCCCCC(=O)CCCCCC(C)(C)C(=O)O)C(=O)O | 23 | 51 | 14 | 27 | 72 | 9.1 | -78 | 66 | 77 | 833 | 905 | 120 | 6.4 | 117 | 6.4 | 66 | 9.9 | 865 | 10.5 | 235 | Activity (Rattus norvegicus [30]): -52%; Activity (Rattus norvegicus [3]): 40%; Activity (Rattus norvegicus [11]): 58%; Activity (Rattus norvegicus [31]): -88%; Activity (Rattus norvegicus [19]): -36%; Activity (Rattus norvegicus [22]): 45%; Activity (Rattus norvegicus [24]): 60%; Activity (Rattus norvegicus [26]): 8.1 ng/mL; Activity (Rattus norvegicus [28]): 18%; Activity (Rattus norvegicus [29]): -30%
